Measurements gathered from unrelated publications.
Each line is one published result; the experiments were not run side by side.
Target: Calcium/calmodulin-dependent protein kinase kinase 2 (CAMKK2, Homo sapiens, UniProt Q96RR4)

For `Cc1ccc(NC(=O)c2ccnc(C(F)(F)F)c2)cc1-c1cc(OCCO)nc(N2CCOCC2)c1`, the remaining binding was 98% (binding; 1 µM).
The inhibition of `C=CC(=O)N1CCC([C@@H]2CCNc3c(C(N)=O)c(-c4ccc(Oc5ccccc5)cc4)nn32)CC1` is reported as 12% (enzyme activity, inhibitor; 1 µM).
For `COc1ccc2[nH]c3c4[nH]c5ccc(OC)cc5c4c4c(c3c2c1)C(=O)NC4=O`, the remaining binding was 74% (binding; 1 µM).
`C#Cc1cc(-c2cc(Nc3nc(N[C@@H](C)c4ccc(F)cn4)ncc3Cl)n[nH]2)ccc1C=O` gave an inhibition of 57.9% (enzyme activity, inhibitor; 0.2 µM).
With `C=CC(=O)N1CCC[C@@H](n2nc(-c3ccc(Oc4ccccc4)cc3)c3c(N)ncnc32)C1` the inhibition was 4% (enzyme activity, inhibitor; 1 µM).
For `CCCCC(=O)Nc1ccc(-c2ccc3ncn(CCC)c(=O)c3c2)cn1`, the remaining binding was 100% (binding, competition with immobilised ligand; 0.5 µM).
`Cc1cc(O)c(-c2ccc([C@@H](C)CN(C)C)cc2)c2c1[nH]c(=O)c1sccc12` has an inhibition of 6.79% (enzyme activity, inhibitor; 0.1 µM).
For `C1=C/COCc2cc(ccc2OCCN2CCCC2)Nc2nccc(n2)-c2cccc(c2)COC/1`, the remaining binding was 68% (binding; 0.1 µM).
